Consider 3 compounds from PMC7894357 (Chemmedchem, 2020).

One data set deals with HIV‐2. Type of data set: cell-based. As to conditions: CEM-TK(-), read-out: EC50 CEM/TK− HIV‐1. The essentials: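 CEM/TK⁻ cells (~3×10⁵ cells/mL) were infected with HIV‑1(III_B) or HIV‑2(ROD) at 100 CCID₅₀/mL and cultured with serial dilutions of test compound. After 4–5 days at 37 °C in humidified CO₂, giant (syncytium) cell formation was scored microscopically. EC50 is the concentration that halves giant cell formation. Values are mean ±SD of n=2–3 independent experiments.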

A short description of data set [1]: Cytotoxicity: inhibition of CD4+ T-cell. Type of data set: cell-based. As to conditions: human, CEM/0 cells (CD4+ T cells).
For data set [2] the following is noted: symmetric TriPPPro-compounds, PB pH 7.3; cited from earlier work.
The conditions of data set [3]: previous work; cited from earlier work.

On to `Cc1cn([C@H]2C=C[C@@H](CO)O2)c(=O)[nH]c1=O` [d4T 1, 3'‐deoxy‐2',3'‐didehydrothymidine], for which the EC50 in the data set on HIV‐2 was over 50 µM. The cytotoxic concentration (CC50) (commonly the concentration at which the toxic effect on the cells reaches its halfway point) in data set [1] is over 50 µM.
In the case of `CCCCCCCCCC(=O)Oc1ccc(COP(=O)(OCc2ccc(OC(=O)CCCCCCCCC)cc2)OP(=O)(O)OP(=O)(O)OC[C@@H]2C=C[C@H](n3cc(C)c(=O)[nH]c3=O)O2)cc1` [γ‐(AB−C9,AB−C9)‐d4TTP], the “half-life in PB (t1/2)” value in data set [2] is 44 h. The “half-life in CEM/0 cell extracts (t1/2)” value in data set [3] is 2.8 h.
For γ‐(AB−C4,AB−C4)‐d4TTP, the “half-life in PB (t1/2)” value in data set [2] is 22 h. The “half-life in CEM/0 cell extracts (t1/2)” value in data set [3] is reported as 0.43 h.
